Reference: PMC2745708 (Free radical biology & medicine, 2009)

How the values were obtained:
[1] = target: NOS2 (Homo sapiens, UniProt P35228); assay: 14-C-L-arginine to 14-C-L-citrulline conversion by purified recombinant NOS2; assay type: biochemical
[2] = target: NOS1 (Rattus norvegicus, UniProt P29476); assay: 14-C-L-arginine to 14-C-L-citrulline conversion by purified recombinant NOS1; assay type: biochemical
Procedure, shortened: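 Purified recombinant rat NOS1 or human NOS2 holoprotein at 5 nM. Incubated 60 min at 37°C with 2.9 μM 14C-L-arginine and 10 μM unlabeled L-arginine in 50 mM HEPES pH 7.5, with 10 μM FAD, 1 mM DTT, 100 μM tetrahydrobiopterin, 200 μM NADPH, and graded test compound, in near-dark. Stopped with HEPES pH 5.5/citrulline/EDTA. 14C-citrulline separated on Dowex 50W-X8, scintillation-counted; percent inhibition calculated.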

[3] = target: NOS3 (Bos taurus, UniProt P29473); assay: 14-C-L-arginine to 14-C-L-citrulline conversion by purified recombinant NOS3; assay type: biochemical, bovine; conditions: purified recombinant enzyme
Procedure, shortened: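 Purchased recombinant bovine NOS3, with NOS co-factors and 14C-L-arginine, with or without graded test compound, in near-dark conditions. 14C-L-citrulline formed was separated from 14C-L-arginine on a Dowex 50W-X8 cation-exchange column and counted by scintillation. Activity is given as percent inhibition.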

[4] = test system: Raw 264.7 mouse macrophage cell line; assay: NO production by interferon-gamma-activated macrophages; assay type: cell-based; conditions: 0.5, 2.0 or 8.0 μM for 24 hours with 500 units/ml murine interferon gamma
Procedure, shortened: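 Raw 264.7 cells kept by serial passage in RPMI-1640 with 10% FBS. Activated 24 h with 500 units/ml murine interferon-gamma, with 0, 0.5, 2.0 or 8.0 μM test compound present throughout. Loaded with 10 μM DAF-FM for 30 min, washed, and fluorescence read at 495/515 nm. NO production given as percent of control; SEM from 6 separate experiments.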

[5] = target: NOS2 oxygenase domain (Homo sapiens, UniProt P35228); assay: CO binding to reduced NOS2 oxygenase domain heme; conditions: NOS2 oxygenase domain reduced with dithionite
NOS2 oxygenase domain, sequence (P35228 1-504 limits assumed): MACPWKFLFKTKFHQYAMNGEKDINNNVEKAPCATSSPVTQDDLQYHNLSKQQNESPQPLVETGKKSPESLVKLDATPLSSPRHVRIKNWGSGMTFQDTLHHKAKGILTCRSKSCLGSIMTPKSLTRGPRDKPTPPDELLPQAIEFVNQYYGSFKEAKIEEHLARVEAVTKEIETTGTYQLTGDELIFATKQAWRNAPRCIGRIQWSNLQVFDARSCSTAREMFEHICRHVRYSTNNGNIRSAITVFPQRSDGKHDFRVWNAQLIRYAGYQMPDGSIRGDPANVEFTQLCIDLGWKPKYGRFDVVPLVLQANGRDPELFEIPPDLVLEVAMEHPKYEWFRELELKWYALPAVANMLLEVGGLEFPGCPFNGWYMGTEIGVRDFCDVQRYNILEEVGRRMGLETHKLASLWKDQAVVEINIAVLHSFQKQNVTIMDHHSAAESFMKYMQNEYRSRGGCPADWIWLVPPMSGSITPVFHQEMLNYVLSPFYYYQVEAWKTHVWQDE
Procedure, shortened: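 Purified recombinant NOS2 oxygenase domain (about 3 μM final) reduced with dithionite and exposed to CO, with or without test compound. UV/visible spectra recorded, monitoring the ferrous-heme–CO peak at 445 nm.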

[6] = agent exposed to light for 60 minutes (with light)
[7] = agent not exposed to light (no light)
[8] = purified recombinant enzyme, 60 min, 37°C

Compound: C/C1=C2/[N-][C@H]([C@H](CC(N)=O)[C@@]2(C)CCC(=O)NC[C@H](C)OP(=O)([O-])O[C@H]2[C@@H](O)[C@@H](n3cnc4cc(C)c(C)cc43)O[C@@H]2CO)[C@]2(C)N=C(/C(C)=C3N=C(/C=C4N=C1[C@@H](CCC(N)=O)C\4(C)C)[C@@H](CCC(N)=O)[C@]\3(C)CC(N)=O)[C@@H](CCC(N)=O)[C@]2(C)CC(N)=O.[CH3-].[Co+3] [Methylcobalamin]
- Estimated ED50 NOS2 [1, 6]: 63.0 µM
- Estimated ED50 NOS2 [1, 7]: 231.0 µM
- Estimated ED50 NOS1 [2, 6]: 5.9 µM
- Estimated ED50 NOS1 [2, 7]: 576.0 µM

Compound: C/C1=C2N=C(/C=C3N=C(/C(C)=C4\[N-]C(C(CC(N)=O)C4(C)CCC(=O)NCC(C)OP(=O)([O-])OC4C(CO)OC(n5cnc6cc(C)c(C)cc65)C4O)C4(C)N=C1C(CCC(N)=O)C4(C)CC(N)=O)C(CCC(N)=O)C\3(C)C)C(CCC(N)=O)C/2(C)CC(N)=O.NC(CCC(=O)NC(C[S-])C(=O)NCC(=O)O)C(=O)O.[Co+3] (stereo not drawn) [Glutathionylcobalamin]
- Estimated ED50 NOS2 [1, 8]: 29.0 µM
- Estimated ED50 NOS1 [2, 8]: 9.6 µM
- Estimated ED50 NOS3 [3]: 41.0 µM

Compound: C/C1=C2/[N-][C@H]([C@H](CC(N)=O)[C@@]2(C)CCC(=O)NC[C@@H](C)O)[C@]2(C)N=C(/C(C)=C3N=C(/C=C4N=C1[C@@H](CCC(N)=O)C\4(C)C)[C@@H](CCC(N)=O)[C@]\3(C)CC(N)=O)[C@@H](CCC(N)=O)[C@]2(C)CC(N)=O.[Co+3] [Cobinamide]
- Estimated ED50 NOS2 [1, 8]: 50.0 µM
- Estimated ED50 NOS1 [2, 8]: 15.0 µM
- Estimated ED50 NOS3 [3]: 43.0 µM

Compound: Cyanocobalamin
- Estimated ED50 NOS2 [1, 8]: 1620.0 µM
- Estimated ED50 NOS1 [2, 8]: 72.0 µM
- Estimated ED50 NOS3 [3]: 519.0 µM

Compound: C/C1=C2/[N-][C@H]([C@H](CC(N)=O)[C@@]2(C)CCC(=O)NC[C@@H](C)OP(=O)([O-])O[C@H]2[C@@H](O)[C@@H](n3cnc4cc(C)c(C)cc43)O[C@@H]2CO)[C@]2(C)N=C(/C(C)=C3N=C(/C=C4N=C1[C@@H](CCC(N)=O)C\4(C)C)[C@@H](CCC(N)=O)[C@]\3(C)CC(N)=O)[C@@H](CCC(N)=O)[C@]2(C)CC(N)=O.[CH2-][C@H]1O[C@@H](n2cnc3c(N)ncnc32)[C@H](O)[C@@H]1O.[Co] [Adenosylcobalamin]
- Estimated ED50 NOS2 [1, 6]: 60.0 µM
- Estimated ED50 NOS2 [1, 7]: 2148.0 µM
- Estimated ED50 NOS1 [2, 6]: 6.4 µM
- Estimated ED50 NOS1 [2, 7]: 498.0 µM

Compound: C/C1=C2/[N-][C@H]([C@H](CC(N)=O)[C@@]2(C)CCC(=O)NC[C@@H](C)OP(=O)([O-])O[C@H]2[C@@H](O)[C@@H](n3cnc4cc(C)c(C)cc43)O[C@@H]2CO)[C@]2(C)N=C(/C(C)=C3N=C(/C=C4N=C1[C@@H](CCC(N)=O)C\4(C)C)[C@@H](CCC(N)=O)[C@]\3(C)CC(N)=O)[C@@H](CCC(N)=O)[C@]2(C)CC(N)=O.[Co+3].[OH-] [Hydroxocobalamin]
- Estimated ED50 NOS2 [1, 8]: 21.1 µM
- Estimated ED50 NOS1 [2, 8]: 5.7 µM
- Estimated ED50 NOS3 [3]: 9.1 µM

Compound: CC1(C)N([O])C(c2ccc(C(=O)[O-])cc2)=[N+]([O-])C1(C)C.[K+] [Carboxy-PTIO, 2-(4-Carboxyphenyl)-4,4,5,5-tetramethylimidazoline-1-oxyl-3-oxide (potassium salt)]
- Estimated ED50 NOS2 [1, 8]: 1359.0 µM
- Estimated ED50 NOS1 [2, 8]: 1360.0 µM

Compound: C/C1=C2/[N-]C([C@H](CC(N)=O)[C@@]2(C)CCC(=O)NCC(C)O)[C@]2(C)N=C(/C(C)=C3N=C(/C=C4N=C1[C@@H](CCC(N)=O)C\4(C)C)[C@@H](CCC(N)=O)[C@]\3(C)CC(N)=O)[C@@H](CCC(N)=O)[C@]2(C)CC(N)=O.[C-]#N.[C-]#N.[Co] (stereo partly drawn) [Dicyanocobinamide]
- Estimated ED50 NOS2 [1, 8]: 2.29 µM
- NO production by cells [4]: dose-dependent inhibition
- Estimated ED50 NOS1 [2, 8]: 0.23 µM
- Estimated ED50 NOS3 [3]: 0.33 µM
- Effect on CO-induced spectral changes (ferrous-CO adduct formation) [5]: markedly diminished
